Screening results deposited in PubChem BioAssay by Johns Hopkins Ion Channel Center.
Hits are enriched below; roughly 3.1% of the tested compounds scored in any of these assays.
KCNK3 block – human KCNK3 channel inhibition, primary screen; CHO-KCNK3 thallium flux, FluxOR fluorescence; active compounds read low; B-score at 10 µM; hit rate 0.84% among 340,000;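 active = B-score under library mean minus 4 SD, starting fluorescence ratio at most library mean plus 5 SD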;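 note: more negative B-score means stronger inhibition of thallium flux through KCNK3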
Target sequence (O14649 whole entry, looked up): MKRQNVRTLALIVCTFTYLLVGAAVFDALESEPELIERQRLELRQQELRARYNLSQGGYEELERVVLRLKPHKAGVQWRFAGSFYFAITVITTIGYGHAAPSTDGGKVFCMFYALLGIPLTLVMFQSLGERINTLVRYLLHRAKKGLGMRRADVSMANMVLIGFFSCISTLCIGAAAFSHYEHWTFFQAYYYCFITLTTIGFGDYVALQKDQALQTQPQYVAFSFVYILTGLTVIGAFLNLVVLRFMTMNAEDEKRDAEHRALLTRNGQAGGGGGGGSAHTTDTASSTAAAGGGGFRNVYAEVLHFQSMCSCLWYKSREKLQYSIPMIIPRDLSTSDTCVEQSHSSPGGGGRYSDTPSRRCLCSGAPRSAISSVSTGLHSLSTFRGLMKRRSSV
hERG protect – hERG (human) protection from proarrhythmic block | hit rate 0.51% among 310,000 | AID 1511 | Q12809 | activation (rescue from dofetilide block), less the hit threshold, % at 10 µM | CHO-hERG, FluxOR thallium flux, dofetilide IC70 present;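 active = activation above the mean of controls blocked by dofetilide plus 5 SD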;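 note: thallium influx through hERG after potassium depolarization seen as dye fluorescence rise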
KCNQ1 block – inhibitors of human KCNQ1 potassium channel | B-score at 10 µM | P51787 | CHO-K1 KCNQ1, FluxOR thallium flux fluorescence; active compounds read high | hit rate 1.3% among 310,000;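 active = compounds whose thallium flux B-score, printed positive for inhibition, exceeds three library SD while starting fluorescence stays within three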;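 note: channel opened by potassium depolarization with thallium stimulus after 20 min compound exposure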
KCNQ1 pot – human KCNQ1 channel potentiation or activation; hit rate 0.35% among 310,000; CHO-K1 KCNQ1, thallium flux FluxOR fluorescence; active compounds read high; P51787; AID 2648; B-score at 10 µM;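 active = fluorescence ratio B-score, a plate-corrected score, at least three library SD, with initial intensity B-score within 5 SD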
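Assay system: stable KCNQ1 CHO-K1 line; medium: assay buffer, equal DMSO in all wells; timing: 90 min dye loading and 20 min compound exposure, both at room temperature; technique: kinetic FluxOR thallium fluorescence, 10-s 1-Hz baseline, 110-s post-stimulus read; read-out basis: B score of baseline-normalized fluorescence ratio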
KCNK9 block – blocks the human KCNK9 two-pore domain potassium channel; Q9NPC2; HEK293 KCNK9, FluxOR thallium flux fluorescence; active compounds read low; B-score at 10 µM; hit rate 1.2% among 310,000; AID 488922;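 active = ratio B-score over 3 SD below the library mean, with starting fluorescence within 5 SD of its mean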;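 note: negative B-score means less thallium flux so channel inhibition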
KCNK9 block conf – human KCNK9 inhibitor confirmation; shares compounds with KCNK9 block; HEK293 KCNK9 cells, FluxOR thallium flux fluorescence; inhibition, % at 10 µM; hit rate 43% among 4,900;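 active = thallium signal inhibited by more than 5 SD of the compound-free buffer control wells, on both duplicate plates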;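 note: 0% = assay buffer control wells without compound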
Kir21 sel – mouse Kir2.1 off-target activity of KCNK9 modulators; shares compounds with KCNK9 block; inhibition, % at 10 µM; Kir2.1 cells, FluxOR thallium flux fluorescence; hit rate 4% among 4,900; AID 492993;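 active = thallium signal drop more than 5 SD beyond the mean of the no-compound control wells, seen in both duplicate plates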;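 note: signal is fluorescence rise after thallium addition divided by baseline fluorescence; plate controls were assay buffer only for no effect and full block by chlorpromazine control for full effect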
KCNK9 uninduced – second check of KCNK9 modulator effects in non-induced HEK293 cells; AID 492997; inhibition, % at 10 µM; shares compounds with KCNK9 block; hit rate 40% among 4,900; FluxOR thallium flux;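 active = thallium signal drop beyond 5 SD of the untreated control mean, on both duplicate plates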;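 note: plate controls were buffer only IC0 wells for no effect and SID17386958 at its maximal inhibitory level for full effect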
* hit, by the source's call.

`O=C(CSc1cccc(C(F)(F)F)c1)Nc1ccc(N2CCOCC2)cc1` gave KCNK3 block inactive.
`Cc1ccc(N(Cc2ccc([N+](=O)[O-])cc2)C(=O)c2ccco2)cc1C` gave KCNK3 block inactive, hERG protect -11.9, KCNQ1 block inactive, KCNQ1 pot inactive, KCNK9 block -13.5*, KCNK9 block conf 55.5%*, Kir21 sel inactive and KCNK9 uninduced 41.5%*.
`CCN(CC)c1ccc(S(=O)(=O)N2CCOCC2)cc1NC(=O)COC(=O)/C=C/c1ccc(C)o1` gave KCNK3 block inactive, hERG protect -22.0, KCNQ1 block inactive, KCNQ1 pot inactive and KCNK9 block inactive.
`Cc1ccc2nc(NC(=O)c3ccco3)sc2c1` gave KCNK3 block inactive, hERG protect -13.3, KCNQ1 block inactive, KCNQ1 pot inactive and KCNK9 block inactive.
Screening O=C(NCC1CCCO1)c1cc2cc(Cl)ccc2[nH]1 (centres undefined) returned KCNK3 block inactive, hERG protect -8.2, KCNQ1 block inactive, KCNQ1 pot inactive and KCNK9 block inactive.
Screening Cc1ccc2nc(NNC(=O)c3ccc4c(c3)OCCO4)sc2c1 returned KCNK3 block inactive, hERG protect -9.8, KCNQ1 block inactive, KCNQ1 pot inactive and KCNK9 block inactive.
For O=S(=O)(NCC(c1ccco1)N1CCN(c2ccccc2)CC1)c1ccc(F)cc1 (centres undefined) the results were KCNK3 block inactive, hERG protect -8.7, KCNQ1 block inactive, KCNQ1 pot inactive and KCNK9 block inactive.
Screening CN(CC(=O)Nc1ccccc1Cl)C(=O)CN1C(=O)C2CC=CCC2C1=O (centres undefined) returned KCNK3 block inactive.
For CCC(NC(=O)c1cccc(Cn2cc([N+](=O)[O-])cn2)c1)c1ccc(C(C)C)cc1 (centres undefined) the results were KCNK3 block inactive, hERG protect -9.3, KCNQ1 block inactive, KCNQ1 pot inactive, KCNK9 block -14.5*, KCNK9 block conf 61.5%*, Kir21 sel inactive and KCNK9 uninduced 41.5%*.
`O=[N+]([O-])c1ccc(Cl)c(CN2CCN(c3ncccn3)CC2)c1` gave KCNK3 block inactive, hERG protect -12.6, KCNQ1 block inactive, KCNQ1 pot inactive and KCNK9 block inactive.
For C=CCOc1ccc(/C=C2\SC(=S)N(NS(=O)(=O)c3ccc(C)cc3)C2=O)cc1 the results were KCNK3 block inactive, hERG protect -4.2, KCNQ1 block inactive, KCNQ1 pot 24*, KCNK9 block inactive, KCNK9 block conf inactive, Kir21 sel inactive and KCNK9 uninduced inactive.
For O=C(NCCC1CCCCN1S(=O)(=O)c1ccccc1)C(=O)Nc1ccc(F)cc1F (centres undefined) the results were KCNK3 block inactive, hERG protect -16.0, KCNQ1 block inactive, KCNQ1 pot inactive and KCNK9 block inactive.
Cc1ccc(NC(=O)c2cc(-c3ccccc3)nn2-c2ccccc2)c(Br)c1 was read as KCNK3 block inactive, hERG protect -2.3, KCNQ1 block inactive, KCNQ1 pot inactive and KCNK9 block inactive.
`Cc1cc(/C=C2\C(=N)N3C(SCc4ccccc4)=NSC3=NC2=O)c(C)n1Cc1ccccc1` gave KCNK3 block inactive, hERG protect -5.2, KCNQ1 block inactive, KCNQ1 pot inactive and KCNK9 block inactive.
`CC(=O)c1cccc(NC(=O)C2C(c3ccccc3)C2(Cl)Cl)c1` (centres undefined) gave KCNK3 block inactive, hERG protect -10.3, KCNQ1 block inactive, KCNQ1 pot inactive and KCNK9 block inactive.
`COc1ccc(/C=C2\SC(=S)N(C(Cc3ccccc3)C(=O)O)C2=O)cc1` (centres undefined) gave KCNK3 block inactive, hERG protect -14.9, KCNQ1 block inactive, KCNQ1 pot inactive, KCNK9 block inactive, KCNK9 block conf inactive, Kir21 sel inactive and KCNK9 uninduced inactive.
For Cc1ccccc1CN1C(=O)c2ccccc2Sc2ccc(C(=O)NCCN3CCOCC3)cc21 the results were KCNK3 block inactive, hERG protect -12.7, KCNQ1 block inactive, KCNQ1 pot inactive and KCNK9 block inactive.
For C=CCCC1(C)C(=O)N(c2ccccc2)c2ccccc21 (centres undefined) the results were KCNK3 block inactive, hERG protect -8.0, KCNQ1 block inactive, KCNQ1 pot inactive, KCNK9 block -8.9*, KCNK9 block conf 42.5%*, Kir21 sel inactive and KCNK9 uninduced 39.0%*.
For CCOc1cc(CNc2ccc3c(c2)OCCO3)cc(Br)c1OCC the results were KCNK3 block inactive, hERG protect -6.6, KCNQ1 block inactive, KCNQ1 pot inactive, KCNK9 block inactive, KCNK9 block conf inactive, Kir21 sel inactive and KCNK9 uninduced inactive.
Screening CC(=O)CCC1C2C(O)C(C(C)C)C(OC(=O)/C=C/c3ccccc3)CC12C (centres undefined) returned KCNK3 block inactive, hERG protect -9.6, KCNQ1 block inactive, KCNQ1 pot inactive, KCNK9 block inactive, KCNK9 block conf inactive, Kir21 sel inactive and KCNK9 uninduced inactive.
COc1cc(CNCCO)cc(Cl)c1OCc1ccc(Cl)cc1Cl was read as KCNK3 block inactive, hERG protect -20.1, KCNQ1 block inactive, KCNQ1 pot inactive, KCNK9 block -8.71*, KCNK9 block conf 46.5%*, Kir21 sel 61.5%* and KCNK9 uninduced inactive.
Screening Cc1ccc(C)c(OCc2cc(C(=O)N3CC[C@@H]4CCCC[C@H]4C3)no2)c1 returned KCNK3 block inactive, hERG protect -12.6, KCNQ1 block inactive, KCNQ1 pot inactive, KCNK9 block inactive, KCNK9 block conf inactive, Kir21 sel inactive and KCNK9 uninduced 23.5%*.
CCOc1cc(NC(=O)C2CC2)c(OCC)cc1NC(=O)c1cc(OC)c(OC)c(OC)c1 was read as KCNK3 block inactive, hERG protect -9.7, KCNQ1 block inactive, KCNQ1 pot inactive and KCNK9 block inactive.
For Cn1c(N)c(C(=O)CSc2nn(-c3ccc(F)cc3)c(=S)s2)c(=O)n(C)c1=O the results were KCNK3 block inactive.
